Data: PMC3656605 (Nature, 2012)

Assays:
[1] = tested on: HIF in IDH1 R132H immortalized human astrocytes; type: cell-based; details: 21% oxygen, increasing amounts for 16 hours
In short: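 Immortalized human astrocytes (passage 10) expressing wild-type or mutant IDH1 were dosed with test compound for 16 h before lysis in 50 mM Tris pH 8.0, 120 mM NaCl, 0.5% NP-40 with protease inhibitors. Extracts were run on 10% SDS-PAGE and transferred to nitrocellulose. Blots were blocked in TBS/5% milk, probed with anti-HIF1α monoclonal antibody, and detected by HRP-secondary chemiluminescence.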

EglN3 = EglN3 (Homo sapiens, UniProt Q9H6Z9); type: biochemical; details: standard assay conditions, 10 μM 2-OG
EglN3, sequence (Q9H6Z9 whole entry): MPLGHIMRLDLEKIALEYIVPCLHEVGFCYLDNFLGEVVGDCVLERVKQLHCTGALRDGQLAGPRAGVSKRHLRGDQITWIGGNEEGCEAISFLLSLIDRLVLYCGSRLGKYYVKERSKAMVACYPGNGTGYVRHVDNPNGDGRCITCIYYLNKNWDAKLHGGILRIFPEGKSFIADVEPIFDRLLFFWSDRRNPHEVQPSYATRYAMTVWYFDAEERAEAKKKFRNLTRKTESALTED

EglN1 [2] = biological target: T1, EglN1 (Homo sapiens, UniProt Q9GZT9); type: biochemical
T1 sequence (Q9GZT9 whole entry): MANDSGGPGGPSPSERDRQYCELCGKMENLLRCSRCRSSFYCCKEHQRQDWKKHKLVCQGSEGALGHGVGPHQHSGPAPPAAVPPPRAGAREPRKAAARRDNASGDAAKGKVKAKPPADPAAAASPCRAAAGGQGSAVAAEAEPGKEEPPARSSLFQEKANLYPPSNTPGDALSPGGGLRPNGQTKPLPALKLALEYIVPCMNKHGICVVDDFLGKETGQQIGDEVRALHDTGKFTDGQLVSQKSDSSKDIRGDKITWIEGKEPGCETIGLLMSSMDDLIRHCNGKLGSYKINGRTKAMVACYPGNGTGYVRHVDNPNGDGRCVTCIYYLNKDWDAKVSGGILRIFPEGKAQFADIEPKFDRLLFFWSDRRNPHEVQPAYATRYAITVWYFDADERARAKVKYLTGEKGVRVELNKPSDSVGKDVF

FIH = assay: Inhibition of FIH, 14CO2 release, synthetic peptide substrate; type: biochemical, human; details: in vitro; 10 µM 2-oxo-[1-14C]glutarate
Tet1 = assay: Inhibition of Tet1, 14CO2 release, double stranded oligonucleotide substrate; type: biochemical, murine; details: in vitro; 120 µM 2-oxo-[1-14C]glutarate
EglN2 [3] = biological target: T2, EglN2 (Homo sapiens, UniProt Q96KS0); type: biochemical; details: standard assay conditions, 10 μM 2-OG
T2 sequence (Q96KS0 whole entry): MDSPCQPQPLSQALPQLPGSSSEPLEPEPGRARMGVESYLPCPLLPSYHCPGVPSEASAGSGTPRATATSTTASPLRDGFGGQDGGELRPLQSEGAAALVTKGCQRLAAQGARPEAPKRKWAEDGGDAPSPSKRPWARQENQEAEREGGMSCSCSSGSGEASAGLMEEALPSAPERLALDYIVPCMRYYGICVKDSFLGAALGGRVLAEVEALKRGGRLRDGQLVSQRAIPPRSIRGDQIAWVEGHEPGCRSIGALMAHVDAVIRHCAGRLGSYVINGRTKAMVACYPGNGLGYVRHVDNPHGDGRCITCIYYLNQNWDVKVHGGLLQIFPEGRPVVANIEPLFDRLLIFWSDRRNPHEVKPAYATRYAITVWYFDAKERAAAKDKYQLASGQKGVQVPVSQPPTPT

collagen P4H-I [4] = type: biochemical, human; details: no exogenous 2-OG
collagen P4H-I [5] = assay: Inhibition of collagen P4H-I, 14CO2 release; type: biochemical, human; details: in vitro; 100 µM 2-oxo-[1-14C]glutarate
[6] = tested on: JMJD2D histone demethylase; assay: JMJD2D histone demethylase activity; type: biochemical; details: data not shown; for Inhibition of JMJD2D histone demethylase (in words): in vitro
EglN1 [7] = biological target: T1, EglN1; type: biochemical; remark: listed apart in the source
Tet2 = assay: Inhibition of Tet2, 14CO2 release, double stranded oligonucleotide substrate; type: biochemical, murine; details: in vitro; 120 µM 2-oxo-[1-14C]glutarate
EglN2 [8] = biological target: T2, EglN2; type: biochemical; details: low mM concentrations, reactions lacking exogenous 2-OG

Row | SMILES | Resistance of R132H-expressing cells to the agent (HIF immunoblot) [1] | IC50 (EglN3; read-out: IC50, EglN3 inhibition) [mM] | Release of 14CO2 in EglN1 assays (EglN1 [2]; increasing amounts of R-2HG added to 10 μM 2-oxo-[1-14C]glutarate) | Inhibition of HIF asparaginyl hydroxylase FIH (in words) (FIH) | Inhibition of TET1 methyl cytosine hydroxylase (in words) (Tet1) | IC50 (EglN2 [3]; read-out: IC50, EglN2 inhibition) [mM] | Promotion of collagen prolyl 4-hydroxylase activity (collagen P4H-I [4]) | Inhibition of collagen prolyl 4-hydroxylases (in words) (collagen P4H-I [5]) | Promotion of JMJD2D histone demethylase activity [6] | Inhibition of JMJD2D histone demethylase (in words) [6] | Prolyl hydroxylation of HIF1α by EglN1 (EglN1 [7]; increasing R-2HG with 10 μM 2-OG, concentrations as high as 100 mM) | Promotion of EglN1 activity (EglN1 [7]; low mM concentrations, reactions lacking exogenous 2-OG) | Inhibition of TET2 methyl cytosine hydroxylase (in words) (Tet2) | Promotion of EglN2 activity (EglN2 [8]) | Inhibition of EglN3 (in words) (EglN3) | Inhibition of EglN1 (in words) (EglN1 [2]; standard assay conditions, 10 μM 2-OG) | Inhibition of EglN2 (in words) (EglN2 [3])
1 | COC(=O)CNC(=O)C(=O)OC [DMOG] | relatively resistant |  |  |  |  |  |  |  |  |  |  |  |  |  |  |  | 
2 | O=C(O)CC[C@@H](O)C(=O)O [R-2HG, R-2-hydroxyglutarate] |  | > 5 | progressively decreased | inhibit | inhibit | > 5 | did not promote | inhibit | did not promote | inhibit | without decreasing | promoted | inhibit | promoted |  |  | 
3 | O=C(O)CC[C@H](O)C(=O)O [S-2HG, S-2-hydroxyglutarate] |  |  |  | inhibit | inhibit |  |  | inhibit |  | inhibit |  |  | inhibit |  | micromolar to low millimolar inhibitor | micromolar to low millimolar inhibitor | micromolar to low millimolar inhibitor
